According to article PMC2998183 (Journal of nuclear medicine : official publication, Society …, 2010):
Blank lines part the entries; values can stand above or below the compound they belong to. Positions of bridges follow the written chain, without caps; N, C: chain ends. Non-standard residues stand in square brackets, D forms with d. No end group written: not given here. *: point of attachment. DOTA = O=C(O)CN1CCN(CC(=O)O)CCN(CC(=O)*)CCN(CC(=O)O)CC1; Nle = CCCC[C@H](N)C(=O)O

Columns and labels:
B16/F1 melanoma cells [1] = test: Cellular efflux in B16/F1 melanoma cells; assay type: cell-based; conditions: 2 h after incubating cells in culture medium
Summary of the method: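 B16/F1 cells were loaded with ¹¹¹In-labelled test compound for 2 h at 25°C, then given 2 ice-cold PBS rinses to remove non-specifically bound activity. Radioactivity released into the culture medium was monitored. At 20, 40, 60, 90 and 120 min, cell-surface and intracellular radioactivity were collected separately and gamma-counted.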

B16/F1 melanoma cells [2] = test: Cellular internalization in B16/F1 melanoma cells; assay type: cell-based; conditions: 25°C
Summary of the method: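 B16/F1 cells, washed twice in binding medium (DMEM, 25 mM HEPES pH 7.4, 0.2% BSA, 0.3 mM 1,10-phenanthroline), incubated at 25°C for 20, 40, 60, 90 and 120 min (n=3) with ~200,000 cpm HPLC-purified ¹¹¹In-labelled test compound. Cells rinsed in ice-cold 0.2% BSA/0.01 M PBS pH 7.4. Membrane-bound activity stripped with 40 mM sodium acetate pH 4.5, 0.9% NaCl, 0.2% BSA. Internalized activity recovered by 1 N NaOH lysis (5 min). Both fractions gamma-counted.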

[3] = Urinary metabolites by RP-HPLC; assay type: in vivo, mouse; conditions: urine, 2 h post-injection
Summary of the method: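 A C57 mouse bearing a B16/F1 flank tumour (1×10⁶ cells s.c., 10 days) received 37 MBq (1 mCi) ¹¹¹In-labelled test compound via the tail vein. It was euthanized at 2 h and urine collected. Urine was centrifuged at 16,000g for 5 min, and aliquots were analysed by RP-HPLC using a 20-min 18–28% acetonitrile/20 mM HCl gradient.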

[4] = tested on: B16/F1 melanoma-bearing C57 mice; test: Biodistribution in B16/F1 melanoma-bearing C57 mice; assay type: in vivo, mouse
[5] = as above; assay type: in vivo, mouse; conditions: female, C57, mouse, urine, iv, 0.037 MBq, total radioactivity, percent injected dose, 0.5 h post-injection
[6] = In vitro serum stability in mouse serum monitored by RP-HPLC; assay type: in vitro ADME; conditions: 37 °C, 24 h
Summary of the method: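 Test compound was labelled with ¹¹¹In in 0.5 M NH₄OAc pH 4.5 at 75°C for 45 min, and unbound ¹¹¹In was scavenged with EDTA. It was purified by C-18 RP-HPLC (20-min 18–28% acetonitrile gradient in 20 mM HCl). The purified label was incubated in mouse serum at 37°C for 24 h, with degradation monitored by RP-HPLC.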

MC1 receptor = conditions: cited from earlier work
[7] = biological target: melanocortin-1 (MC1) receptor (Mus musculus, UniProt Q01727); conditions: read-out: MC1 receptor binding affinity; B16/F1 cells; ref [17], [21]; cited from earlier work
Sequence of melanocortin-1 (MC1) receptor (Q01727 whole entry): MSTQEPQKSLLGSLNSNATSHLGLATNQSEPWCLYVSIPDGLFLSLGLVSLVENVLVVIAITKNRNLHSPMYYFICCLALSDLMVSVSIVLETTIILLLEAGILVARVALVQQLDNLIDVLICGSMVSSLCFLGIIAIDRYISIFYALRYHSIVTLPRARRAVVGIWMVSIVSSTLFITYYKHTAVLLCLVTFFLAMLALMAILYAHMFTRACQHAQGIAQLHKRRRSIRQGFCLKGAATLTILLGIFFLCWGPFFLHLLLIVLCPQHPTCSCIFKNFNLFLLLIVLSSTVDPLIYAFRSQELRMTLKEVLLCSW

[8] = tested on: B16/F1 melanoma-bearing C57 mice; conditions: mouse, in vivo, 4 h; cited from earlier work

Urinary metabolite analysis by RP-HPLC [3]: remained intact
Tumor uptake with NDP-MSH co-injection as percent of tumor uptake without ([4]; 10 μg non-radiolabeled NDP-MSH co-injection, 2 h): 4.2%
Reduction of kidney uptake value by L-lysine co-injection ([4]; 2 h post-injection): 30%
Renal uptake value as percent of that of ^111In-DOTA-GlyGlu-CycMSH ([4]; 2 h post-injection): 72.8%
Tumor uptake value, times that of ^111In-DOTA-GlyGlu-CycMSH ([4]; 2 h post-injection): 1.86 times
Tumor uptake value, times that of ^111In-DOTA-Re(Arg^11)CCMSH ([4]; 2 h post-injection): 1.12 times
Renal uptake value as percent of that of ^111In-DOTA-GlyGlu-CycMSH ([4]; 4 h post-injection): 82.4%
Tumor uptake value, times that of ^111In-DOTA-Re(Arg^11)CCMSH ([4]; 4 h post-injection): 0.98 times
Tumor uptake value, times that of ^111In-DOTA-Re(Arg^11)CCMSH ([4]; 24 h post-injection): 1.29 times
Percent of tumor activity at 2 h post-injection remaining in tumors at 24 h ([4]; 24 h vs 2 h post-injection): 54.3%
dose excreted at 0.5 h [5]: 57 ± 3.91%
Stability in mouse serum [6]: stable
Compound: CCCC[C@H](NC(=O)CN1CCN(CC(=O)O)CCN(CC(=O)O)CCN(CC(=O)O)CC1)C(=O)N[C@H]1CC(=O)NCCCC[C@@H](C(N)=O)NC(=O)[C@H](Cc2c[nH]c3ccccc23)NC(=O)[C@H](CCCNC(=N)N)NC(=O)[C@@H](Cc2ccccc2)NC(=O)[C@H](Cc2c[nH]cn2)NC1=O [^111In-DOTA-Nle-CycMSHhex, metal not drawn]
Internalized activity remained inside the cells (B16/F1 melanoma cells [1]): 89.5±1.9%
Cellular uptake activity internalized (B16/F1 melanoma cells [2]; 20 min post incubation): 72.9±3.5%
Cellular uptake activity internalized (B16/F1 melanoma cells [2]; 120 min post incubation): 88.3±0.7%

Compound: Ac-Nle-c[Asp-His-DPhe-Arg-Trp-Lys(CONH2)] [MT-II]
MC1 receptor binding affinity compared with native α-MSH peptide (MC1 receptor; ref [27], [28]): higher MC1 receptor binding affinity
MC1 receptor dissociation rate compared with native α-MSH peptide (MC1 receptor; ref [27], [28]): slower MC1 receptor dissociation rate

Compound: DOTA-Gly-Glu-c[Lys-Nle-Glu-His-DPhe-Arg-Trp-Gly-Arg-Pro-Val-Asp] ({DOTA}-GEK[Nle]EH[dF]RWGRPVD; lactam 3-14; not fully specified) [DOTA-GlyGlu-CycMSH]
IC50 [7]: 0.9 nM

Compound: [Ac-Nle^4,Asp^5,D-Phe^7,Lys^11(pz-^99mTc(CO)3)]α-MSH4–11
Melanoma uptake [8]: 4.24 ± 0.94 %ID/g

Compound: [Nle^4, D-Phe^7]- α-MSH [NDP-MSH]
Affinity for the MC1 receptor present on the melanoma cells (MC1 receptor; stated without reference): picomolar

Compound: ^99mTc(CO)3-pz-βAla-Nle-cyclo[Asp-His-D-Phe-Arg-Trp-Lys]-NH2
Kidneys uptake [8]: 32.12 ± 1.57 %ID/g
Liver uptake [8]: 22.86 ± 1.17 %ID/g
Melanoma uptake [8]: 11.31 ± 1.81 %ID/g
